The record followed here is PubChem BioAssay.

In general, inhibition refers to the drop in the measured response relative to a control, in per cent.

The nature of test [1]: inhibitors of TNFa-induced NFkB p65 translocation, primary screen, imaging, HUVEC, MLSMR starter and 10KST1 sets (AID 438;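 active = inhibition above 20% together with a positive visual image hit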;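 note: compound added about 3h40 before a 20 min TNFalpha stimulation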;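 for inhibition: signal is the nuclear over cytoplasmic p65 intensity ratio per well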). As to conditions: HUVEC TNFa-induced p65 nuclear translocation; cell count: measured here: nuclei count (cytotoxicity indicator), at 2.08 µM; inhibition: at 2 µM, stronger effect = higher value, 0% TNFa-plus-vehicle, 100% no-TNFa wells.
Test [2] can be described thus: inhibitors of E-selectin induction by TNFa, primary screen, imaging, HUVEC, immunofluorescence, MLSMR starter and 10KST1 sets (AID 487;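 active = visually confirmed hit in the image check and inhibition above 20%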;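 for inhibition: signal is fraction of cell area covered by stained E-selectin grains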;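 for nuclei count: 100% = median nuclei count of all wells on the same plate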). As to conditions: HUVEC TNFalpha-induced E-selectin immunofluorescence imaging, at 2 µM; inhibition: stronger effect = higher value; nuclei count: measured here: cell number, toxicity.
Test [3] in a line: DUSP6 inhibitors restoring Erk phosphorylation by chemical complementation, primary imaging in DUSP6-transfected HeLa (AID 609;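 active = compounds giving at least 50% inhibition in the cell-based MKP-3 phosphatase rescue imaging test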;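 for inhibition: phospho-Erk level distribution per well compared with pooled transfected vehicle control wells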). To be noted: HeLa MKP-3 transfected, phospho-Erk imaging KS statistic, at 10 µM, cells stimulated with TPA for 15 min.
The target of test [4] is Dual specificity protein phosphatase 6 (Homo sapiens) (UniProt Q16828). Described as above. As to conditions: HeLa MKP-3 transfected, phospho-Erk imaging KS statistic; at 10 µM; stronger effect = higher value; cells stimulated with TPA for 15 min.
Chain of Dual specificity protein phosphatase 6 (Homo sapiens) (Q16828 whole entry, looked up): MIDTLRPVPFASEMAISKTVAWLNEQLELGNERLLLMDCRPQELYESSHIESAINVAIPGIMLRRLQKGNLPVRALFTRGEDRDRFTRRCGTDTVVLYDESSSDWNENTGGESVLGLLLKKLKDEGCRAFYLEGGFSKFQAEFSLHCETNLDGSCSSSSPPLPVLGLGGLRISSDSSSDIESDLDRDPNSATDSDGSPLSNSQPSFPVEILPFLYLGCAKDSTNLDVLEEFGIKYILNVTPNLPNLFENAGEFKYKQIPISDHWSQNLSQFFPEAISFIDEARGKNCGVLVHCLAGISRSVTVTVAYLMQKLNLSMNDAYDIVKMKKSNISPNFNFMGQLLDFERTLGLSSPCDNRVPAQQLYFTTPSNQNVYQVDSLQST
Test [5] addresses Voltage-gated potassium channel subunit beta-2 (Rattus norvegicus) (UniProt P62483). In words: KvBeta enzyme negative modulators, primary screen, biochemical, NADPH fluorescence (AID 622;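 active = fluorescence slope higher than the sample average by over 3 SD, cut at about -0.22 in these data, passing the limit was not always enough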;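 note: slope of raw intensity against log time taken from 70 to 1610 s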). To be noted: recombinant KvBeta, 4-cyanobenzaldehyde reduction, at 10 µM, stronger effect = higher value.
The target is the same in test [6]. Nature of the test: KvBeta positive modulators, primary screen, biochemical, NADPH fluorescence (AID 623;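 active = NADPH fluorescence slope more negative than the mean of all samples by about 3 SD, 99.7% confidence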;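 note: fluorescence intensity change per second fitted from 20 to 320 s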). To be noted: Recombinant KvBeta, NADPH fluorescence decrease slope, 10 min; at 10 µM; stronger effect = lower value.
Test [7] deals with Alpha-2C adrenergic receptor (Homo sapiens) (UniProt P18825). Nature of the test: modulators of alpha2C/GIRK thallium flux, primary screen, cell-based, HEK293 alpha2C/GIRK1/2 (AID 624;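 active = fluorescence slope after compound addition differing from the mean of all screened samples at 99.7% confidence, in either direction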;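 note: slope of fluorescence ratio to pre-addition baseline per second over 15 to 24 s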). As to conditions: thallium flux BTC fluorescence, at 10 µM, actives lie on both sides.
Chain of Alpha-2C adrenergic receptor (Homo sapiens) (P18825 whole entry, looked up): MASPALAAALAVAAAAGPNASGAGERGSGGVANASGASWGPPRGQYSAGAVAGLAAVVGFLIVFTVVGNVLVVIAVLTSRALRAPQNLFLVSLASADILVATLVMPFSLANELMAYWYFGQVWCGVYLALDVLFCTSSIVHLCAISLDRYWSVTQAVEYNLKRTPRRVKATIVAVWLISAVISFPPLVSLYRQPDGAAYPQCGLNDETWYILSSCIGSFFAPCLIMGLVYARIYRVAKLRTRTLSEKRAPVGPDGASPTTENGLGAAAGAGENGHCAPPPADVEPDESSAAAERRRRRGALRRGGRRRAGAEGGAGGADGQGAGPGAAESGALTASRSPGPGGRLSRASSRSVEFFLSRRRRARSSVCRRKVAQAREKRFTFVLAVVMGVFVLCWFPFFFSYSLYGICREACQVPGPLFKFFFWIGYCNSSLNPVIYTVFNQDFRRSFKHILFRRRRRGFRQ
Test [8] can be described thus: inhibitors of larval lipid processing in zebrafish, primary screen, whole organism, PED6 fluorescence, gall bladder and intestine (AID 686;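 active = a full or partial loss of lipid-probe fluorescence in the fish gall bladder, intestine or both, judged by eye; inactive = no fluorescence loss, or compound toxic to the fish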;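 note: larvae 5 to 7 days old with five fish per well; signal comes from phospholipase A2 cleavage of quenched PED6 carried via bile; overnight exposure to compound and PED6 before scoring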). To be noted: Zebrafish larvae PED6 lipid processing, fluorescence scoring; screened at 20 µM (by protocol). The essentials:
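Also added: quenched phospholipase substrate PED6, 100 nM final, ingested by larvae; System: zebrafish larvae, 5-7 d; Quantity: 5 larvae per well; Compound: 20 µM single dose; Schedule: overnight compound and PED6 incubation; Read-out: visual per-well fluorescence inhibition score; Measured by: By-eye fluorescence microscopy; Medium: E3.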

Test [9] is described as follows: inhibitors of Chlamydomonas gravitaxis, primary screen, whole organism, Chlamydomonas reinhardtii, WT vs cilia-less mutant, absorbance, 96-well (AID 463189).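 Note: 0% = wild type cc124 cells in DMSO and 100% = ciliumless bld1 mutant cells.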 As to conditions: OD600 absorbance, 2 days, at 10 µM, stronger effect = higher value.
[10] abbreviates: measured here: cell density z-score.
Setting [11] is: measured here: nuclear c-Myc green intensity z-score.
[12] abbreviates: measured here: nuclear pErk red intensity z-score, stronger effect = higher value.

Activity calls are given as the source filed them.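 Rule for the calls, unless noted: active = inhibition at or above 50% relative to wild type and mutant plate controls; inactive = inhibition below 50%.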

Chain of Voltage-gated potassium channel subunit beta-2 (Rattus norvegicus) (P62483 whole entry, looked up): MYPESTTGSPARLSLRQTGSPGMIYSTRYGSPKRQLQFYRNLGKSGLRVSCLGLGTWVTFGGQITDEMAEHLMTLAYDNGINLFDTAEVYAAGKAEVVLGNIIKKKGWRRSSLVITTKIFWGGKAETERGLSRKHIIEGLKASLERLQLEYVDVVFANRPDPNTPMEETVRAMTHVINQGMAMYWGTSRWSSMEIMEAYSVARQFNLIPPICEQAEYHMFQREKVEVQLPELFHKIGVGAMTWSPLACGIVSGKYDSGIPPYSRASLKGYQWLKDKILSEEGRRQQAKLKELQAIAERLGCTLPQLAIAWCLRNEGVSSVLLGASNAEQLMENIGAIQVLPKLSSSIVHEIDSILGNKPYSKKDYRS

As to `CCOC(=O)c1c(C(C#N)C#N)cc(C)nc1C`, the cell count in [1] worked out at 521. In addition, the inhibition was -5.3% (inactive) in [1], -83.6% (inactive) in test [2], -2.07% (inactive) in test [4] and 9.41% (inactive) in [9]. In [2], the nuclei count was 129%. Further, the z-score in test [3] (setting [10]) was 0.584; in [3] (setting [11]), -0.43; in test [3] (setting [12]), 0.768. The fluorescence slope in test [5] was -0.509 (inactive). The NADPH fluorescence slope in test [6] was -8e-05 (inactive). Further, the slope in [7] was 0.00491 (inactive). Also, in test [8], the compound was classed as inactive.
As for `O=C(CN1C(=O)c2ccccc2S1(=O)=O)c1ccccc1`, in [1], the cell count amounted to 567. For the same compound, the inhibition in [1] was -7.2% (inactive); in test [2] it was 39.2% (inactive); in test [4] it was 7.73% (inactive); in [9], -6.59% (inactive). For the same compound, the nuclei count in [2] stood at 193%. For the same compound, the z-score in test [3] (setting [10]) is 0.246; in test [3] (setting [11]), 1.04; in test [3] (setting [12]), -0.287. Further, in test [5], the fluorescence slope is -0.511 (inactive). The NADPH fluorescence slope in [6] is -9e-05 (inactive). Moreover, the slope in test [7] is 0.005 (inactive). The outcome in test [8] was inactive.
In the case of `Cc1ccnc(N2CCN(c3c4c(c(C#N)c5nc6ccccc6n35)CCC4)CC2)c1`, the cell count in test [1] amounted to 585. The inhibition is -9% (inactive) in [1], -90.1% (inactive) in test [2], 15.9% (inactive) in [4] and -3.36% (inactive) in [9]. In [2], this compound yielded a nuclei count of 135%. Further, the z-score was -0.195 in test [3] (setting [10]), 1.1 in test [3] (setting [11]) and 0.491 in test [3] (setting [12]). Further, the fluorescence slope in test [5] is -0.401 (inactive). Also, in [6], the NADPH fluorescence slope is -2e-05 (inactive). For the same compound, in [7], the slope was 0.00557 (inactive). For the same compound, in [8], the result was inactive.
Consider `CC1(C)Cc2c(oc3ncn4ncnc4c23)CO1`, for which the cell count in test [1] is 587. Further, the inhibition in [1] was -8.9% (inactive); in [2], -143% (inactive); in test [4], 13.2% (inactive); in test [9], 18.4% (inactive). Moreover, in [2], the nuclei count worked out at 102%. Besides, the values for the z-score in [3] (setting [10]), in test [3] (setting [11]) and in test [3] (setting [12]) were -0.312, -1.57 and 0.382, respectively. Moreover, the fluorescence slope in test [5] was -0.569 (inactive). For the same compound, in test [6], the NADPH fluorescence slope is -8.8e-05 (inactive). Besides, in test [7], the slope was 0.00443 (inactive). In test [8], the call was inactive.
Consider `CCCCOc1nc2ccccc2nc1C(C#N)C(=O)NC1CCCCC1` (centres undefined), for which the cell count in test [1] worked out at 320. Also, the inhibition in test [1] is -10.2% (inactive); in test [2], -124% (inactive); in test [4], -15.8% (inactive); in [9] it was 1.58% (inactive). For the same compound, the nuclei count in test [2] turned out to be 151%. Also, the z-score is -1.21 in test [3] (setting [10]), 0.194 in test [3] (setting [11]) and 1.47 in test [3] (setting [12]). Moreover, in [5], the fluorescence slope is -0.41 (inactive). Further, the NADPH fluorescence slope in test [6] was -0.00013 (inactive). Further, the slope in test [7] is 0.00654 (inactive). For the same compound, the result in test [8] was inactive.
Regarding `O=C1OC2CCC1(c1ccccc1)C2` (centres undefined), the cell count in test [1] is 573. Besides, the inhibition in test [1] is -7% (inactive); in test [2], 40.2% (inactive); in [4], -5.89% (inactive); in test [9], -4.76% (inactive). Further, the nuclei count in [2] was 137%. Besides, the z-score is -1.09 in test [3] (setting [10]), 0.357 in test [3] (setting [11]) and 0.719 in test [3] (setting [12]). Further, in test [5], the fluorescence slope is -0.524 (inactive). In test [6], the NADPH fluorescence slope was -7.2e-05 (inactive). The slope in test [7] is 0.00472 (inactive). The compound was called inactive in test [8].
For `CCN1CCN(c2nc3c(C)cccn3c(=O)c2/C=C(\C#N)S(=O)(=O)c2ccc(C)cc2)CC1`, the cell count in test [1] was determined as 519. Besides, the inhibition in [1] was -0.8% (inactive); in [2], -173% (inactive); in [4], 1.6e-07% (inactive); in test [9], 14.6% (inactive). The compound also came in with a nuclei count in test [2] of 118%. Also, the z-score was 0.354 in test [3] (setting [10]), -1.44 in test [3] (setting [11]) and 0.701 in test [3] (setting [12]). In addition, in test [5], the fluorescence slope is -0.51 (inactive). Moreover, the NADPH fluorescence slope in test [6] was -6.4e-05 (inactive). Moreover, in test [7], the slope is 0.00274 (inactive). In addition, the call in [8] was inactive.
In the case of `CC(C)(C)c1cccc(/C=N/O)c1O`, the cell count in [1] was found to be 519. Also, the inhibition in [1] is -19.1% (inactive); in test [2] it was -214% (inactive); in test [4] it was 7.93% (inactive); in [9], 9.58% (inactive). For the same compound, in test [2], the nuclei count came to 140%. Besides, the z-score in test [3] (setting [10]) is 2.16; in test [3] (setting [11]) it was -0.74; in test [3] (setting [12]) it was -1.64. Further, in [5], the fluorescence slope was -0.526 (inactive). For the same compound, in test [6], the NADPH fluorescence slope was -2.2e-05 (inactive). For the same compound, in [7], the slope was 0.00592 (inactive). The outcome in test [8] was inactive.
Consider `COc1ccc(OC)c(C2NC(=O)c3sc(=S)n(-c4ccccc4)c3N2)c1` (centres undefined), for which the cell count in test [1] came out at 612. Further, the inhibition is -8.4% (inactive) in test [1], -60.3% (inactive) in test [2], -6.86% (inactive) in test [4] and -6.25% (inactive) in test [9]. The same compound yielded a nuclei count in [2] of 159%. Moreover, the figures for the z-score in [3] (setting [10]), in test [3] (setting [11]) and in test [3] (setting [12]) were -1, 0.762 and 1.43, respectively. For the same compound, the fluorescence slope in test [5] is -0.369 (inactive). For the same compound, the NADPH fluorescence slope in test [6] is -6.5e-05 (inactive). Further, the slope in test [7] was 0.00525 (inactive). The call in test [8] was inactive.
As for `CC1(C)Cc2c(c(N3CCOCC3)nc3snc(N)c23)CO1`, in test [1], the cell count amounted to 554. Further, the inhibition is -1.3% (inactive) in test [1], -78.1% (inactive) in test [2], 1.48% (inactive) in test [4] and 22.3% (inactive) in [9]. This compound came in with a nuclei count in [2] of 140%. Further, the z-score in test [3] (setting [10]) was 0.144; in test [3] (setting [11]) it was -0.616; in [3] (setting [12]) it was 0.222. In addition, the fluorescence slope in test [5] was -0.281 (inactive). The NADPH fluorescence slope in test [6] is -1.1e-05 (inactive). In addition, the slope in test [7] was 0.00566 (inactive). Further, the result in [8] was inactive.
As for `CCCCOc1ccc(C)cc1CN(CCO)CCO`, the cell count in [1] was found to be 552. In addition, the inhibition was -8% (inactive) in [1], -87% (inactive) in test [2], 1.9e-07% (inactive) in [4] and -2.14% (inactive) in [9]. The nuclei count in test [2] came to 111%. Moreover, the results for the z-score in test [3] (setting [10]), in [3] (setting [11]) and in test [3] (setting [12]) were -1.69, -0.122 and -1.5, respectively. The fluorescence slope in test [5] was -0.506 (inactive). The NADPH fluorescence slope in [6] was -1.2e-05 (inactive). The slope in test [7] is 0.0065 (inactive). Moreover, the compound was called inactive in test [8].
Turning to `COC(=O)c1c(C)noc1-c1cc(C)on1`, the cell count in [1] is 514. Further, the inhibition in [1] is 5.6% (inactive); in [2], 63.3% (inactive); in test [4], 3.56% (inactive); in [9] it was -9.07% (inactive). In test [2], the nuclei count amounted to 177%. Moreover, the z-score was -1.72 in [3] (setting [10]), 0.497 in test [3] (setting [11]) and 0.322 in test [3] (setting [12]). Also, in test [5], the fluorescence slope is -0.533 (inactive). Also, the NADPH fluorescence slope in test [6] was -4e-05 (inactive). The slope in [7] is 0.00511 (inactive). Also, in test [8], the compound was called inactive.
With `CCCc1cc(-n2ccnc2C)n2c(nc3ccccc32)c1C#N`, the cell count in test [1] amounted to 536. The inhibition was -42.1% (inactive) in test [1], -109% (inactive) in test [2], -15% (inactive) in test [4] and 4.33% (inactive) in [9]. Besides, in test [2], the nuclei count worked out at 153%. The z-score in test [3] (setting [10]) is -0.822; in test [3] (setting [11]), -0.981; in [3] (setting [12]), 0.35. In addition, the fluorescence slope in test [5] was -0.415 (inactive). The NADPH fluorescence slope in test [6] was -3.2e-05 (inactive). Moreover, in [7], the slope was 0.00567 (inactive). In addition, the result in test [8] was inactive.
